From ChEMBL document CHEMBL1138155, “A lactosylated steroid contributes in vivo therapeutic benefits in experimental models of mouse lymphoma and human glioblastoma” (J Med Chem, 2006)

How the values were obtained:
U373 MG [1] = assay: Cytotoxicity against human U373 glioblastoma cell line; assay type: functional, cell-based, U-373MG ATCC
Procedure, shortened: (§1)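 Colorimetric MTT assay on cultured human cancer cells after 3 days of continuous drug exposure. IC50 is the concentration that reduces overall cell-population growth by 50% relative to untreated cells.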

MCF7 = assay: Cytotoxicity against human MCF7 breast cancer cell line; assay type: functional, cell-based; procedure, shortened: as §1
A549 [2] = assay: Antimigratory activity against human A549 NSCLC cell line at 100 nM after 12h; assay type: functional; details: A549, 12 h
Procedure, shortened: (§2)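 Computer-assisted videomicroscopy tracking of living cultured cells, one image every 4 min over 24 h; migration scored as maximum relative distance from origin (MRDO) per cell, read at 12 or 22 h with compound at 100 nM or without (control). Control normalized to 0%. Triplicate analyses, 121–184 cells per condition; mean ± standard error.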

Hs 683 = assay: Cytotoxicity against human Hs683 cancer cell line; assay type: functional, cell-based; procedure, shortened: as §1
A549 [3] = assay: Antimigratory activity against human A549 NSCLC cell line at 100 nM after 22h; assay type: functional; details: A549, 22 h; procedure, shortened: as §2
PC-3 [4] = assay: Antimigratory activity against human PC3 prostate cancer cell line at 100 nM after 22h; assay type: functional; details: PC-3, 22 h; procedure, shortened: as §2
PC-3 [5] = assay: Cytotoxicity against human PC3 prostate cancer cell line; assay type: functional, cell-based; procedure, shortened: as §1
A549 [6] = assay: Cytotoxicity against human A549 NSCLC cell line; assay type: functional, cell-based; procedure, shortened: as §1
Mus musculus = assay: Toxicity in mice at 160 mg/kg, ip 28 days post dose; assay type: organism-based; parameters: dose 160 mg/kg, route intraperitoneal; details: in vivo, 672 h
Procedure, shortened: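 Healthy, non-tumor-grafted mice received a single acute ip dose of 160 mg/kg. Body weight and survival were recorded over at least 28 days after dosing to detect toxic effects.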

HCT-15 = assay: Cytotoxicity against human HCT15 colon cancer cell line; assay type: functional, cell-based; procedure, shortened: as §1
U373 MG [7] = assay: Antimigratory activity against human U373 glioblastoma cell line at 100nM after 22h; assay type: functional, U-373MG ATCC; procedure, shortened: as §2
PC-3 [8] = assay: Antimigratory activity against human PC3 prostate cancer cell line at 100 nM after 12h; assay type: functional; details: PC-3, 12 h; procedure, shortened: as §2
U373 MG [9] = assay: Antimigratory activity against human U373 glioblastoma cell line at 100 nM after 12h; assay type: functional, U-373MG ATCC; procedure, shortened: as §2

SMILES	IC50 (U373 MG [1]) [µM]	IC50 (MCF7) [µM]	inhibition at 0.1 µM (A549 [2]) [%]	IC50 (Hs 683) [µM]	inhibition at 0.1 µM (A549 [3]) [%]	inhibition at 0.1 µM (PC-3 [4]) [%]	IC50 (PC-3 [5]) [µM]	IC50 (A549 [6]) [µM]	Activity (Mus musculus)	IC50 (HCT-15) [µM]	inhibition at 0.1 µM (U373 MG [7]) [%]	inhibition at 0.1 µM (PC-3 [8]) [%]	inhibition at 0.1 µM (U373 MG [9]) [%]
COc1ccc(OC)c([C@@H]2C[C@H]3[C@@H]4CC=C5C[C@@H](O[C@@H]6O[C@H](CO)[C@@H](O)[C@H](O)[C@@H]6O)CC[C@]5(C)[C@H]4CC[C@]3(C)[C@H]2C(C)=O)c1	> 10	> 10	20	> 10	1	-1	> 10	> 10	Non-toxic	> 10	-4	2	2
COc1ccc(OC)c([C@@H]2C[C@H]3[C@@H]4CC=C5C[C@@H](O[C@@H]6O[C@H](CO)[C@@H](O)[C@H](O)[C@H]6O)CC[C@]5(C)[C@H]4CC[C@]3(C)[C@H]2C(C)=O)c1	> 10	> 10	2	> 10	9	6	> 10	> 10	Non-toxic	> 10	-8	2	-6
